Screening results: PubChem, several laboratories
Compounds with a hit are over-represented: about 4.9% of the library has one in this group of screens.
STAT1 act-1: increases IFN-gamma driven STAT1 reporter signal; NIH 3T3 STAT1-luciferase reporter, luminescence; 100% = IFN-gamma alone, no compound; activation (% of control), % at 5.5 µM; hit rate 2.6% among 200,000; AID 932;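 active = activation above the screen-wide mean activation plus 3 SD, cut at about 130% in these data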;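 note: raw ratio to IFN-gamma control signal so 100% means no change and 0% no light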
NF-kB expr up: compounds increasing NF-kB expression in human neuronal cells | NF-kB reporter expression; stronger effect = higher value | fold change at 12.5 µM | hit rate 1.6% among 190,000; in the data active = fold change above about 3.3
STAT3 act-1: activators of IL-6 induced STAT3 signaling. activation (% of control), % at 5.6 µM. hit rate 0.91% among 190,000. AID 871. U3A cells, IL-6 STAT3-luciferase reporter, luminescence; 100% = signal with IL-6 EC80 alone;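 active = activation above the screen-wide mean of compound activation plus 3 SD, cut at about 130% in these data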;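 note: 0% = background luminescence of wells with medium and substrate only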
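Material: STAT3-luciferase reporter U3A cells; Probe or stimulus: IL-6 (33 ng/mL); Incubation: compound pre-incubation 1 h before IL-6, then 6 h stimulation at 37 °C; Technique: luminescence from STAT3-driven luciferase reporter; Evaluation: % activation versus median of IL-6-stimulated wells; Controls: IL-6-only high control.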
STAT1 inh: inhibitors of IFN-gamma induced STAT1 signaling | NIH 3T3 STAT1-luciferase reporter, luminescence | inhibition, % at 5.5 µM | hit rate 0.35% among 200,000 | AID 920;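 active = inhibition above a set limit, the mean inhibition across all tested compounds plus 3 SD, cut at about 34% in these data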;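 note: 0% = IFN-gamma with DMSO and 100% = IFN-gamma with 300 µM nifuroxazide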
APP 5'UTR act: APP 5'UTR luciferase reporter activation. AID 1276. SH-SY5Y APP 5'UTR luciferase reporter, luminescence; zero percent = DMSO vehicle wells. activation, % at 2 µM. hit rate 1% among 190,000;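 active = activation above a set limit, based on mean plus 3 SD of controls, cut at about 140% in these data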
STAT3 inh: inhibitors of IL-6 induced STAT3 signaling; AID 862; U3A cells, IL-6 STAT3-luciferase reporter, luminescence; host cell line lacks STAT1; hit rate 0.89% among 190,000; inhibition, % at 5.5 µM;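 active = inhibition above the mean inhibition across all screened compounds plus 3 SD, cut at about 44% in these data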;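 note: 0% = DMSO only wells and 100% = 100 µM nifuroxazide control wells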
STAT3 act-2: confirmation of STAT3 signaling activators; shares compounds with STAT3 act-1; U3A STAT3-luciferase reporter, IL-6 potentiation, luminescence; U3A cells lack STAT1; 100 means same as IL-6 alone; potentiation (% of control), % at 5.7 µM; hit rate 64% among 1,200;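 active = percent activation of the STAT3 luciferase reporter above a set limit taken from the earlier primary screen, cut at about 130% in these data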;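 note: 0% = background signal of medium plus substrate and 100% = median of IL-6 with DMSO wells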
NFkB act STAT3ct: activates NF-kappaB, counter-screen to STAT3 activators. hit rate 11% among 1,200. activation (% of control), % at 5.7 µM. human cells, NF-kappaB reporter activation. shares compounds with STAT3 act-1; in the data active = activation above about 120%;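 note: reporter induced by TNF-alpha stimulation; 100% = median of stimulated DMSO wells and 0% = no signal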
STAT1 act-2: counter-screen for STAT3 activators: STAT1 activation; NIH 3T3 STAT1-luciferase reporter, IFN-gamma, luminescence; activation (% of control), % at 5.7 µM; hit rate 13% among 1,200; shares compounds with STAT3 act-1;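 active = activation above the solvent-only control well mean plus 3 SD, set per screening run, cut at about 120% in these data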;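 note: 100% = IFN-gamma with DMSO median signal so 100% means no change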
The depositor's hits bear a star; nt = no result shown.

SMILES	STAT1 act-1	NF-kB expr up	STAT3 act-1	STAT1 inh	APP 5'UTR act	STAT3 inh	STAT3 act-2	NFkB act STAT3ct	STAT1 act-2
Brc1ccccc1C1=Nn2c(nnc2-c2ccccc2)SC1	96	2.5	137*	5	-2	-38	140*	101	91
CCn1c(C)c(/C=N/Nc2nc3ccccc3s2)c2ccccc21	117	1.3	136*	-19	48	-45	132	104	114
Cc1cccc2nc(CSc3nc4ccccc4[nH]3)cn12	111	1.3	91	-11	6	13	nt	nt	nt
COc1ccc(CNc2ccc3cn[nH]c3c2)c(OC)c1OC	90	0.81	144*	11	-16	-53	129	95	93
O=C(O)c1cccc(S(=O)(=O)N2CCN(C(c3ccccc3)c3ccccc3)CC2)c1	102	0.95	115	-2	4	-16	nt	nt	nt
CN(C)S(=O)(=O)c1cccc(C(=O)N(Cc2ccc(F)cc2)Cc2ccco2)c1	97	0.98	101	8	-14	3	nt	nt	nt
O=C/C(=C\Nc1ccc(S(=O)(=O)CCO)cc1)c1nc2cc(Cl)ccc2o1	108	0.95	106	-11	-2	-6	nt	nt	nt
COc1ccccc1Oc1ccc(NC(=O)c2ccccc2)cc1	108	1.3	101	-11	8	5	nt	nt	nt
Cc1nn(-c2nc3ccccc3s2)c(N)c1-c1ccc(Cl)cc1	126	1.8	105	-28	-8	-3	nt	nt	nt
CCN(C(=S)Nc1cccnc1)c1cccc2ccccc12	97	nt	137*	4	-2	-34	128	101	92
CC1(C)Cc2nc3sc4c(SCC(=O)NCc5ccco5)ncnc4c3cc2CO1	124	1.6	97	-26	12	6	nt	nt	nt
COCCn1c(C)cc(C(=O)CSc2n[nH]c(N)n2)c1C	102	1.6	101	-7	10	1	nt	nt	nt
C/C(=N\NC(=O)c1ccn(C)n1)c1cccc(NC(=O)c2ccncc2)c1	120	1	102	-22	-3	-1	nt	nt	nt
CC1=NN(c2ccccc2)C(=O)C1N=Nc1ccc(C)cc1 (stereo not drawn)	111	1.1	136*	-13	11	-25	121	106	108
CCOc1cc(N2CCOCC2)c(OCC)cc1NC(=O)COc1ncnc2ccccc12	106	1.1	151*	-6	-17	-50	154*	107	104
COc1ccc(C(=O)NC(=S)N2CC(C)OC(C)C2)cc1OC (stereo not drawn)	101	1.2	99	-5	5	6	nt	nt	nt
Cc1cc2cc3c(cc2nc1SCC(=O)Nc1nc(C)c(C)s1)OCO3	93	1.3	169*	8	0	-82	133*	103	103
O=C(Nc1cccc(F)c1)c1c(O)c2cccc3c2n(c1=O)CCC3	97	1.1	142*	4	6	-46	143*	98	93
O=C(Nc1nc2ccccc2n1CCN1CCCC1)c1ccc(Cl)cc1	122	2.2	150*	-22	65	-55	143*	117	127*
CN(C)S(=O)(=O)Oc1cccc(C(=O)Nc2cccc(Cl)c2)c1	116	1.6	86	-18	72	27	nt	nt	nt
O=C(OCC(=O)c1c[nH]c2ccccc12)c1cc2ccccc2cc1O	94	1.1	112	7	-1	-14	nt	nt	nt
Cc1nc2ccc(Br)cn2c1C(=O)N/N=C\c1ccccc1[N+](=O)[O-]	92	1.1	148*	7	-3	-50	132	97	102
C/[N+]([O-])=C/c1c(OCc2ccc(Cl)cc2Cl)ccc2ccccc12	112	1	138*	-13	22	-31	115	98	85
Nc1cccc(-c2nc3ccc(N)cc3s2)c1	124	2.6	106	-26	-13	-4	nt	nt	nt
CC1=NN(c2nc(-c3ccc(C)cc3)cs2)C(=O)C1N=Nc1ccc2ccccc2c1 (stereo not drawn)	99	1.1	150*	1	-3	-54	142*	102	97
SMILES	STAT1 act-1	NF-kB expr up	STAT3 act-1	STAT1 inh	APP 5'UTR act	STAT3 inh	STAT3 act-2	NFkB act STAT3ct	STAT1 act-2
CCOc1ccccc1C1CC(c2cccs2)=NN1S(C)(=O)=O (stereo not drawn)	94	0.95	137*	5	-3	-34	147*	103	87
CC(=O)OCC(=O)Nc1ccc(Cl)cc1Cl	102	1	102	-4	4	2	nt	nt	nt
CCOC(=O)C1=NN(c2ccccc2C)C2=NC(C)=C(C(=O)OC)C(c3cccc(OC)c3)N12 (stereo not drawn)	100	1.1	104	0	12	-4	nt	nt	nt
COC(=O)c1c(NC(=O)c2ccc(Br)s2)sc2c1CCC2	104	1.1	137*	-4	-13	-43	123	105	98
CCOC(=O)c1c(C)oc2c1c1c(c3ccccc32)OCN(Cc2ccccn2)C1	107	2.2	150*	-7	25	-63	126	99	93
Cc1cccc(C2c3[nH]c4ccccc4c3CCN2C(=O)c2nn(C)c(=O)c3ccccc23)n1 (stereo not drawn)	98	0.47	137*	1	-7	-38	132	106	94
CN(C)C(=O)N1CCC(C(=O)NCc2cccs2)CC1	98	1.2	145*	1	2	-49	95	102	100
COc1ccc(C(=O)C2CCCN(Cc3c[nH]c4ccccc34)C2)c(OC)c1 (stereo not drawn)	90	1.1	142*	10	-8	-44	141*	104	100
CSCC[C@H](NC(=O)CCn1nnc2ccccc2c1=O)C(=O)O	103	1	139*	-3	-1	-39	92	103	99
CCNc1nc(NC(C)CC)nc(ON=C(C)C)n1 (stereo not drawn)	92	1	107	8	1	-5	nt	nt	nt
O=C(NC(=S)Nc1cccnc1)c1cccs1	116	1.5	92	-19	-2	14	nt	nt	nt
Cc1cccc2cc(/C=C3\N=C(c4ccccc4)OC3=O)c(N3CCOCC3)nc12	93	1	101	8	17	3	nt	nt	nt
